In general, MIC refers to the lowest concentration that inhibits growth of the organism.

In brackets after ≈: the same amount, converted by molar mass.

Holding throughout (format): functional
One assay concerns Bacillus subtilis. Put plainly: Minimum inhibitory concentration against Bacillus subtilis. Put shortly: (§1)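 Broth tube dilution in brain heart infusion broth, 5 mL final volume. Compounds were dissolved in DMSO, diluted 1:9 with water, then serially diluted in medium. Cells were added at a final 2 × 10^3 CFU/mL and incubated at 37 °C for 24 h. Turbidity was read at 640 nm. MIC is the lowest concentration with no growth, confirmed by spreading 10 µL of clear tubes on BHI agar.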

A further assay has as its system Escherichia coli. Put plainly: Minimum inhibitory concentration against Escherichia coli. Put shortly:
as §1

In another assay the test system is Staphylococcus aureus. As to the kind of experiment: Minimum inhibitory concentration against Staphylococcus aureus. Put shortly:
as §1

Another assay has as its system Cephalosporium. As to the kind of experiment: Minimum inhibitory concentration against Cephalosporium acremonium. Put shortly:
(§2)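 Fungal MIC by tube dilution in potato dextrose broth, 5 mL final volume. Compounds were taken up in DMSO, diluted 1:9 with water, then serially diluted in medium. Spore suspension was added at a final 2 × 10^3 CFU/mL and incubated at 28 °C for 48 h. Absorbance was read at 640 nm. MIC is the lowest no-growth concentration, checked by subculturing 10 µL onto potato dextrose agar and examining under a microscope.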

In another assay the test system is Fusarium verticillioides. Put plainly: Minimum inhibitory concentration against Fusarium moniliforme. The procedure, abridged:
as §2

The test system of a further assay is Aspergillus niger. As to the kind of experiment: Minimum inhibitory concentration against Aspergillus niger. Put shortly: as §2
[1] abbreviates: Bacillus subtilis, read-out: MIC.
The mark [2] stands for this setting: Escherichia coli, read-out: MIC.
Where [3] appears, read: Staphylococcus aureus, read-out: MIC.

As to `CN[C@@H]1[C@H](O[C@H]2[C@H](O[C@H]3[C@H](O)[C@@H](O)[C@H](N=C(N)N)[C@@H](O)[C@@H]3N=C(N)N)O[C@@H](C)[C@]2(O)C=O)O[C@@H](CO)[C@H](O)[C@H]1O` [STREPTOMYCIN], the MIC is 3 µg/mL (≈ 5.16 µM) with Bacillus subtilis (setting [1]), 6 µg/mL (≈ 10.3 µM) with Escherichia coli (setting [2]) and 3 µg/mL (≈ 5.16 µM) with Staphylococcus aureus (setting [3]).
Turning to NYSTATIN, the MIC with Cephalosporium (Hapsidospora chrysogena) was 11 µg/mL; against Fusarium verticillioides, 14 µg/mL; with Aspergillus niger, 12 µg/mL.
With `CCCCOC(=O)[C@H]1C[C@@H](c2[nH]c(CCCC)nc2Cl)N(c2ccccc2)O1` (stereo in doubt; A), the MIC turned out to be 7 µg/mL (≈ 17.2 µM) with Bacillus subtilis (setting [1]); 11 µg/mL (≈ 27.1 µM) in the assay on Cephalosporium; 10 µg/mL (≈ 24.6 µM) in the assay on Escherichia coli (setting [2]); 13 µg/mL (≈ 32 µM) in the assay on Fusarium verticillioides; 7 µg/mL (≈ 17.2 µM) with Staphylococcus aureus (setting [3]); 14 µg/mL (≈ 34.5 µM) in the assay with Aspergillus niger.
Regarding `CCCCOC(=O)[C@H]1C[C@@H](c2[nH]c(CCCC)nc2Cl)N(c2ccccc2)O1` (stereo in doubt; B), the MIC in the assay on Bacillus subtilis is 7 µg/mL (≈ 17.2 µM); with Cephalosporium, 33 µg/mL (≈ 81.3 µM); in the assay on Escherichia coli, 11 µg/mL (≈ 27.1 µM); against Fusarium verticillioides it was 28 µg/mL (≈ 69 µM); against Staphylococcus aureus, 8 µg/mL (≈ 19.7 µM); against Aspergillus niger, 36 µg/mL (≈ 88.7 µM).

Source of the values: ChEMBL document CHEMBL1142648, “Enhancement in antimicrobial activity of 2-(phenyl)-3-(2-butyl-4-chloro-1H-imidazolyl)-5-butylate isoxazolidine” (2005).
